# Reference: ChEMBL document CHEMBL1154465, “Structure-activity relationships in the acronycine and benzo[b]acronycine series: role of the pyran ring” (Eur J Med Chem, 2008)
# How the values were obtained:
# L1210 = test: Cytotoxicity against mouse L1210 cells after 48 hrs by microculture tetrazolium assay; type: functional, cell-based; conditions: L1210, 48 h
# Procedure, shortened: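 L1210 cells maintained in RPMI 1640 plus 10% fetal calf serum, 2 mM L-glutamine, penicillin, streptomycin and 10 mM HEPES (pH 7.4). Drug exposure at nine serial dilutions in triplicate for four doubling times (48 h). Microculture tetrazolium read-out; results given as IC50.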
# [1] = Cytotoxicity against human KB3-1 cells after 96 hrs by microculture tetrazolium assay; type: functional, cell-based; conditions: KB 3-1, 96 h
# Procedure, shortened: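 KB-3-1 cells grown in DMEM with 10% fetal calf serum, 2 mM L-glutamine, penicillin, streptomycin and 10 mM HEPES (pH 7.4). Exposed to graded drug concentrations (nine serial dilutions, triplicate) for four doubling times (96 h). Viability read by microculture tetrazolium assay; IC50 reported.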
Compound,IC50 (L1210),IC50 [1]
COCc1c(OC)cc(OC)c2c(=O)c3ccccc3n(C)c12,51.7 µM,36.2 µM
COc1ccc2c(=O)c3ccccc3n(C)c2c1COC(C)=O,24 µM,
COc1cc(OC)c2c(=O)c3ccccc3n(C)c2c1CO,23.9 µM,34.1 µM
COc1cc(OC)c2c(=O)c3ccccc3n(C)c2c1COC(C)=O,39.9 µM,17.7 µM
COc1ccc2c(=O)c3cc4ccccc4cc3n(C)c2c1CO,34.6 µM,22.5 µM
COc1cc(OC(C)(C)CO)c(CO)c2c1c(=O)c1cc3ccccc3cc1n2C,1.3 µM,26.2 µM
COc1cc(OC(C)(C)COC(C)=O)c(COC(C)=O)c2c1c(=O)c1cc3ccccc3cc1n2C,3 µM,4.9 µM
COc1ccc2c(=O)c3ccccc3n(C)c2c1CO,13.9 µM,
COc1ccc2c(=O)c3cc4ccccc4cc3n(C)c2c1COC(C)=O,18.5 µM,7.9 µM
COc1cc2c(c3c1c(=O)c1cc4ccccc4cc1n3C)[C@@H](OC(C)=O)[C@@H](OC(C)=O)C(C)(C)O2 (relative stereo),,0.095 µM
